Results pooled from the literature.
Compare with care: the assays were run in different laboratories.
lecA: PA-I galactophilic lectin (lecA, Pseudomonas aeruginosa, UniProt Q05097)
CHRM2: Muscarinic acetylcholine receptor M2 (CHRM2, Homo sapiens, UniProt P08172)
Oprd1: Delta-type opioid receptor (Oprd1, Mus musculus, UniProt P32300)

Compound	target	assay	setting	quantity	result
Cc1nccc2c1[nH]c1ccccc12	Amine oxidase [flavin-containing] A (Maoa, Rattus norvegicus, UniProt P21396)	enzyme activity, inhibitor		Ki	750 nM
CC(C)[C@H](NC(=O)[C@H](CCCCN)NC(=O)[C@@H](NC(=O)[C@@H]1CCCN1C(=O)[C@H](CCCNC(=N)N)NC(=O)CNC(=O)[C@@H](NC(=O)[C@@H](NC(=O)CNC(=O)[C@H](CO)NC(=O)CNC(=O)CCCC[C@@H]1SC[C@@H]2NC(=O)N[C@@H]21)[C@@H](C)O)[C@@H](C)O)[C@@H](C)O)C(=O)N[C@@H](Cc1ccccc1)C(=O)N[C@H](C(=O)N1CCC[C@H]1C(=O)N1CCC[C@H]1C(=O)N[C@@H](Cc1ccccc1)C(=O)N[C@@H](CCCCN)C(=O)N[C@H](C(=O)N[C@@H](CCCCN)C(=O)N[C@@H](CO)C(=O)N[C@@H](Cc1c[nH]cn1)C(=O)N[C@@H](Cc1ccccc1)C(=O)N[C@@H](Cc1c[nH]cn1)C(N)=O)[C@@H](C)O)C(C)C	DMC1 (Homo sapiens, UniProt Q14565)	binding, BLI		Kd	1.3e-06 mM
CC(C)C[C@H](NC(=O)CNC(=O)[C@H](C)NC(=O)c1ccc(S[C@@H]2O[C@H](CO)[C@H](O)[C@H](O)[C@H]2O)cc1)C(=O)N[C@@H](C)C(=O)N1CCN(c2cc3c(cc2F)c(=O)c(C(=O)O)cn3C2CC2)CC1	lecA	ligand displacement, FP		Ki	12900 nM
CC[C@H](C)[C@H](NC(=O)[C@H](Cc1ccccc1)NC(=O)[C@H](CC(=O)O)NC(=O)[C@H](CCCNC(=N)N)NC(=O)[C@@H](NC(=O)[C@H](C)NC(=O)[C@H](CC(C)C)NC(=O)[C@H](CC(N)=O)NC(=O)[C@H](CC(=O)O)NC(=O)[C@H](CC(C)C)NC(=O)[C@@H](NC(=O)[C@@H](NC(=O)[C@H](CO)NC(=O)[C@H](CCSC)NC(=O)[C@H](CCC(=O)O)NC(=O)[C@H](CC(=O)O)NC(=O)[C@H](CO)NC(=O)[C@H](Cc1ccccc1)NC(=O)[C@H](CO)NC(=O)CNC(=O)[C@H](CC(=O)O)NC(=O)[C@H](C)NC(=O)[C@@H](N)Cc1c[nH]cn1)[C@@H](C)O)[C@@H](C)CC)[C@@H](C)O)C(=O)N[C@@H](CC(N)=O)C(=O)N[C@@H](Cc1c[nH]c2ccccc12)C(=O)N[C@@H](CC(C)C)C(=O)N[C@H](C(=O)N[C@@H](CCC(N)=O)C(=O)N[C@H](C(=O)N[C@@H](CCCCN)C(=O)N[C@H](C(=O)N[C@H](C(=O)N[C@@H](CC(=O)O)C(=O)O)[C@@H](C)O)[C@@H](C)CC)[C@@H](C)O)[C@@H](C)CC	Gastric inhibitory polypeptide receptor (Mus musculus, UniProt Q0P543)	reporter gene, agonist, luciferase		EC50	> 1000 nM
COc1cc(C(=O)N2CC[C@@H](O)[C@@H](N)C2)cc2nc(-c3cc4ccccc4n3CC3CC3)n(C)c12	CHRM2	calcium signal, agonist		EC50	> 15800 nM
Cc1cc(O)cc(C)c1C[C@H](N)C(=O)N[C@H](C)C(=O)N[C@@H](Cc1ccccc1)C(=O)N[C@@H](CCCN)C(N)=O	Oprd1	ligand displacement, radioligand	cell membranes	Ki	60 nM
CC(C)[C@@H](Nc1nc(Cl)nc2c1ncn2[C@H]1[C@H](O)[C@H](O)[C@]2(CN)C[C@H]12)C1CC1	CHRM2	ligand displacement, radioligand		Ki	> 6600 nM
N[C@H](CO)Cc1ccccc1	Phenylalanine-4-hydroxylase (Pah, Rattus norvegicus, UniProt P04176)	binding, fluorescence	pH 7.5	Kd	10.6 mM
CC(=O)NC[C@H](NC(=O)[C@H](CCCNC(=N)N)NC(=O)[C@H](CCCNC(=N)N)NC(=O)[C@H](CC(C)C)NC(=O)[C@H](Cc1ccccc1)NC(=O)CNC(=O)CNC(=O)[C@H](Cc1ccc(O)cc1)NCc1ccccc1)C(=O)N[C@@H](CCCNC(=N)N)C(=O)N1CCC[C@H]1C(=O)N[C@@H](CCCCN)C(N)=O	Oprd1	ligand displacement, radioligand	cell membranes	Ki	2290 nM
CC(C)C[C@H](NC(=O)CNC(=O)[C@H](C)NC(=O)c1ccc(S[C@@H]2O[C@H](CO)[C@H](O)[C@H](O)[C@H]2O)cc1)C(=O)N[C@@H](C)C(=O)NC[C@@H]1CCN(c2cc3c(cc2F)c(=O)c(C(=O)O)cn3C2CC2)C1	lecA	ligand displacement, FP		Ki	11200 nM
CC(C)C[C@H](NC(=O)[C@H](Cc1ccccc1)NC(=O)[C@H](Cc1ccc(O)cc1)NC(=O)CNC(=O)[C@H](CCCCN)NC(=O)[C@H](CO)NC(=O)[C@H](CCC(N)=O)NC(=O)CNC(=O)[C@@H](NC(=O)[C@H](CO)NC(=O)[C@@H]1CCCN1C(=O)[C@H](CO)NC(=O)[C@H](CCC(N)=O)NC(=O)[C@H](Cc1ccc(O)cc1)NC(=O)[C@H](CCC(=O)O)NC(=O)[C@H](C)NC(=O)[C@H](CCCCN)NC(=O)[C@@H](N)Cc1ccccc1)C(C)C)C(=O)N[C@@H](Cc1ccccc1)C(=O)N[C@@H](CCCNC(=N)N)C(=O)N1CCC[C@H]1C(=O)N[C@@H](CCCNC(=N)N)C(=O)N[C@@H](CC(N)=O)C(N)=O	Neuromedin-U receptor 1 (Mus musculus, UniProt O55040)	inositol phosphate, agonist		EC50	0.166 nM
